Results on four compounds are retold here after BindingDB's records for doi:10.1016/j.bmc.2015.06.007 (Taipei Medical University, 2015).

The assay concerns the target T1, Tumor necrosis factor ligand superfamily member 11 (Mus musculus, UniProt O35235).
T1 sequence (O35235 whole entry): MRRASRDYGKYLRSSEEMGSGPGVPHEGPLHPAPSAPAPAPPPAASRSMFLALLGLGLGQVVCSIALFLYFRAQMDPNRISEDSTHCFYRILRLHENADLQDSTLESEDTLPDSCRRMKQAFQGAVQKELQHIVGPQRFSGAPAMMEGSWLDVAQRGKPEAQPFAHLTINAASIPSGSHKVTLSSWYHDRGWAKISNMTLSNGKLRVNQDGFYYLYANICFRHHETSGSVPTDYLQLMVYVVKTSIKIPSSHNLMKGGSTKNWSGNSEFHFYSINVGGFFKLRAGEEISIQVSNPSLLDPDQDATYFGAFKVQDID
The experiment in a line: Inhibition of recombinant mouse RANKL-induced TRAP activity in mouse RAW264.7 cells using 4-nitrophenyl phosphate as TRAP substrate preincubated for 4 days followed by substrate addition measured after 15 mins by ELISA reader analysis. Put shortly:
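RAW264.7 cells (2 × 10⁴ per well) were cultured 4 days in α-MEM with 10% FBS, 2 mM L-glutamine and murine RANKL 100 ng/mL, with or without compound. Cells were lysed in 0.1% Triton X-100/50 mM Tris-HCl pH 7.2 on ice. They were incubated with 2 mg/mL 4-nitrophenyl phosphate in 0.09 M citrate for 15 min at 37 °C, stopped with 0.1 N NaOH, and read at 405 nm. Protein was measured by BCA.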

pIC50: −log10 of the molar value.

`O=c1oc2ccc(-c3ccc(F)cc3F)cc2c(=O)n1-c1cc(F)ccc1F`: the pIC50 was 5.37.

Consider `O=c1oc2ccc(-c3ccc(F)cc3F)cc2c(=O)n1-c1cccc(C(F)(F)F)c1`, for which the pIC50 was 5.37.

In the case of `C#Cc1cccc(-n2c(=O)oc3ccc(-c4ccc(F)cc4F)cc3c2=O)c1`, the pIC50 was 5.43.

In the case of `O=c1oc2ccccc2c(=O)n1-c1ccc(Cl)cc1F`, the pIC50 is 4.97.

One may read the pIC50 as the IC50 on a negative log10 scale, so that one unit is a factor of ten.
